From ChEMBL document CHEMBL1955842, “Substituent effects on P2-cyclopentyltetrahydrofuranyl urethanes: design, synthesis, and X-ray studies of potent HIV-1 protease inhibitors” (Bioorg Med Chem Lett, 2012)

Legend:
Protease = Protease (Human immunodeficiency virus 1, UniProt Q9YQ12); assay: Inhibition of HIV1 protease using hexapeptide Ac-Thr-Ile-Nle-Nle-Gln-Arg-NH2 as substrate by fluorimetric assay
[1] = system: Human immunodeficiency virus 1; assay: Antiviral activity against HIV1 […] infected in human MT2 cells by MTT assay; assay type: functional, organism-based; conditions: Human immunodeficiency virus 1, MT2
Outline: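 MT-2 human T-lymphoid cells (2 × 10^3) infected with 100 TCID50 of HIV-1LAI and cultured with inhibitor present. IC50 read out by MTT assay.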

[2] = system: Human immunodeficiency virus 1; assay: Antiviral activity against HIV1 MDR/B harboring protease L10I, K14R, L33I, M36I, M46I, F53I, K55R, I62V, L63P, A71V, G73S, V82A, L90M, I93L mutant infected in PHA-PBM cells assessed as inhibition of p24 Gag protein production; assay type: functional, organism-based; conditions: Human immunodeficiency virus 1, MDR/B, PBMC
Outline: (§1)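 EC50 measured against each isolate. Assays run in duplicate. Values are means (±1 standard deviation) from two or three independent experiments. Fold-change for each isolate is its EC50 relative to the EC50 for wild-type HIV-1ERS104pre.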

[3] = system: Human immunodeficiency virus 1; assay: Ratio of EC50 for HIV1 MDR/C harboring protease L10I, I15V, K20R, L24I, M36I, M46L, I54V, I62V, L63P, K70Q, V82A, and L89 mutant to EC50 for HIV1 ERS104 harboring wild type protease; assay type: functional
Outline: (§2)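 Fold-change: EC50 against each multidrug-resistant HIV-1 isolate divided by EC50 against wild-type HIV-1ERS104pre. Assays run in duplicate; values are means (±1 standard deviation) from two or three independent experiments.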

[4] = system: Human immunodeficiency virus 1; assay: Ratio of EC50 for HIV1 MDR/TM harboring protease L10I, K14R, R41K, M46L, I54V, L63P, A71V, V82A, L90M, I93L mutant to EC50 for HIV1 ERS104 harboring wild type protease; assay type: functional; outline: as §2
[5] = system: Human immunodeficiency virus 1; assay: Antiviral activity against wild type HIV1 ERS104 infected in PHA-PBM cells assessed as inhibition of p24 Gag protein production; assay type: functional, organism-based; conditions: Human immunodeficiency virus 1, ERS104, PBMC; outline: as §1
[6] = system: Human immunodeficiency virus 1; assay: Ratio of EC50 for HIV1 MDR/B harboring protease L10I, K14R, L33I, M36I, M46I, F53I, K55R, I62V, L63P, A71V, G73S, V82A, L90M, I93L mutant to EC50 for HIV1 ERS104 harboring wild type protease; assay type: functional; outline: as §2
[7] = system: Human immunodeficiency virus 1; assay: Ratio of EC50 for HIV1 MDR/G harboring protease L10I, V11I, T12E, I15V, L19I, R41K, M46L, L63P, A71T, V82A, and L90M mutant to EC50 for HIV1 ERS104 harboring wild type protease; assay type: functional; outline: as §2
[8] = system: Human immunodeficiency virus 1; assay: Antiviral activity against HIV1 MDR/C harboring protease L10I, I15V, K20R, L24I, M36I, M46L, I54V, I62V, L63P, K70Q, V82A, and L89 mutant infected in PHA-PBM cells assessed as inhibition of p24 Gag protein production; assay type: functional, organism-based; conditions: Human immunodeficiency virus 1, MDR/C, PBMC; outline: as §1
[9] = system: Human immunodeficiency virus 1; assay: Antiviral activity against HIV1 MDR/G harboring protease L10I, V11I, T12E, I15V, L19I, R41K, M46L, L63P, A71T, V82A, and L90M mutant infected in PHA-PBM cells assessed as inhibition of p24 Gag protein production; assay type: functional, organism-based; conditions: Human immunodeficiency virus 1, MDR/G, PBMC; outline: as §1
[10] = system: Human immunodeficiency virus 1; assay: Antiviral activity against HIV1 MDR/TM harboring protease L10I, K14R, R41K, M46L, I54V, L63P, A71V, V82A, L90M, I93L mutant infected in PHA-PBM cells assessed as inhibition of p24 Gag protein production; assay type: functional, organism-based; conditions: Human immunodeficiency virus 1, MDR/TM, PBMC; outline: as §1

Chain of Protease (Q9YQ12 whole entry): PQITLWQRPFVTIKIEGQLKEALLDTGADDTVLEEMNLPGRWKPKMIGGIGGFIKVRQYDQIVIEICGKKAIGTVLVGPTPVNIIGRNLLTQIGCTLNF

Row | Compound | Ki (Protease) [nM] | IC50 [1] [nM] | EC50 [2] [nM] | Ratio EC50 [3] | Ratio EC50 [4] | EC50 [5] [nM] | Ratio EC50 [6] | Ratio EC50 [7] | EC50 [8] [nM] | EC50 [9] [nM] | EC50 [10] [nM]
1 | COc1ccc(S(=O)(=O)N(CC(C)C)C[C@@H](O)[C@H](Cc2ccccc2)NC(=O)O[C@@H]2C[C@@H]3[C@@H](NS(C)(=O)=O)CO[C@@H]3C2)cc1 | 0.18 | 50 |  |  |  |  |  |  |  |  | 
2 | COc1ccc(S(=O)(=O)N(CC(C)C)C[C@@H](O)[C@H](Cc2ccccc2)NC(=O)O[C@@H]2C[C@@H]3[C@H](NC(C)=O)CO[C@@H]3C2)cc1 | 0.0074 | 25 |  |  |  |  |  |  |  |  | 
3 | COC(=O)N[C@H]1CO[C@@H]2C[C@H](OC(=O)N[C@@H](Cc3ccccc3)[C@H](O)CN(CC(C)C)S(=O)(=O)c3ccc(OC)cc3)C[C@H]12 | 0.004 | 4.6 | 18 | 5 | 8 | 3 | 6 | 7 | 15 | 20 | 24
4 | COC(=O)N[C@@H]1CO[C@@H]2C[C@H](OC(=O)N[C@@H](Cc3ccccc3)[C@H](O)CN(CC(C)C)S(=O)(=O)c3ccc(OC)cc3)C[C@H]12 |  | 1.6 | 75 | 1 | 3 | 29 | 3 | 1 | 30 | 39 | 74
5 | COc1ccc(S(=O)(=O)N(CC(C)C)C[C@@H](O)[C@H](Cc2ccccc2)NC(=O)O[C@@H]2C[C@@H]3[C@@H](OC(=O)N(C)C)CO[C@@H]3C2)cc1 | 0.02 | 4.7 |  |  |  |  |  |  |  |  | 
6 | COc1ccc(S(=O)(=O)N(CC(C)C)C[C@@H](O)[C@H](Cc2ccccc2)NC(=O)O[C@@H]2C[C@@H]3[C@H](NS(C)(=O)=O)CO[C@@H]3C2)cc1 | 0.032 | 28 |  |  |  |  |  |  |  |  | 
7 | COc1ccc(S(=O)(=O)N(CC(C)C)C[C@@H](O)[C@H](Cc2ccccc2)NC(=O)O[C@@H]2C[C@@H]3[C@@H](NC(C)=O)CO[C@@H]3C2)cc1 | 0.0075 | 31 |  |  |  |  |  |  |  |  | 
8 | CC(C)CN(C[C@@H](O)[C@H](Cc1ccccc1)NC(=O)O[C@H]1CO[C@H]2OCC[C@H]21)S(=O)(=O)c1ccc(N)cc1 |  |  | 19 |  |  |  |  |  | 11 | 11 | 28
